# Test results: ChEMBL document CHEMBL1255483, “Intra- and extracellular activities of dicloxacillin against Staphylococcus aureus in vivo and in vitro” (Antimicrob Agents Chemother, 2010)
# The source made the active and inactive calls. The calls are words filed in the database; no cut-off is given here.
# How the values were obtained:
# [1] = fT>MIC in Staphylococcus aureus E19977 infected NMRI mouse at 120 mg/kg administered every 6 hrs; type: functional
# Outline: (§1)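 Calculated percentage of 24 h at steady state that free plasma DCX exceeds the strain MIC (microdilution, pH 7.4). Concentrations were simulated from single subcutaneous dose plasma curves in NMRI mice (S. lutea bioassay), adjusted with a square-root model of concentration-dependent free fraction from ultrafiltration. The regimen was dosed subcutaneously in mice infected intraperitoneally with 10^7.4 CFU, and peritoneal CFU were read after 24 h of therapy.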
# Staphylococcus aureus [2] = assay: Antimicrobial activity against Staphylococcus aureus E19977 infected in human THP-1 cells after 24 hrs; type: functional, organism-based; conditions: E19977, THP-1, 24 h
# Outline: (§2)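 Human THP-1 macrophages were infected with opsonized S. aureus at 4 bacteria per macrophage for 45 min. Non-phagocytized bacteria were removed by washing and a brief incubation in PBS with gentamicin 50 mg/liter. Cells were then incubated up to 24 h with DCX over a wide range of extracellular concentrations. The read-out was Δlog CFU per mg cell protein versus time zero (n = 3), with sigmoidal fitting and Cstatic by interpolation.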
# Staphylococcus aureus [3] = assay: Bacteriostatic activity against Staphylococcus aureus ATCC 25923 infected in human THP-1 cells at 100 times MIC after 5 hrs; type: functional, organism-based; outline: as §2
# Staphylococcus aureus [4] = assay: Bactericidal activity against Staphylococcus aureus ATCC 25923 assessed as log reduction in bacterial count at 100 times MIC after 24 hrs by time-kill assay; type: functional
# Outline: (§3)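 Broth time-kill: MSSA at 10⁶ CFU/ml exposed to a wide range of dicloxacillin concentrations. CFU counted after 5 and 24 h and expressed as change in log₁₀ CFU/ml from time zero. Multiples refer to the MIC by CLSI microdilution at pH 7.4. n = 3.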
# Staphylococcus aureus [5] = assay: Bactericidal activity against Staphylococcus aureus E19977 assessed as log reduction in bacterial count at 100 times MIC after 5 hrs by time-kill assay; type: functional; outline: as §3
# Staphylococcus aureus [6] = assay: Bactericidal activity against Staphylococcus aureus E19977 assessed as log reduction in bacterial count at MIC after 5 hrs by time-kill assay; type: functional; outline: as §3
# Staphylococcus aureus [7] = assay: Bactericidal activity against Staphylococcus aureus ATCC 25923 assessed as log reduction in bacterial count at 10 times MIC after 5 hrs by time-kill assay; type: functional; outline: as §3
# Staphylococcus aureus [8] = assay: Bactericidal activity against Staphylococcus aureus ATCC 25923 assessed as log reduction in bacterial count at MIC after 5 hrs by time-kill assay; type: functional; outline: as §3
# Staphylococcus aureus [9] = assay: Bactericidal activity against Staphylococcus aureus E19977 assessed as log change in bacterial count after 24 hrs; type: functional
# Outline: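 Extracellular broth time- and concentration-kill test. The inoculum was ~10⁶ CFU/ml, exposed to a wide range of DCX concentrations, with CFU counted after 5 and 24 h. The read-out was Δlog CFU/ml versus time zero (mean ± SD, n = 3). A sigmoidal fit with slope 1 gave Emax and EC50. Cstatic was read by graphical interpolation as the concentration giving no change from the inoculum.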
# [10] = AUC (24 hrs) in NMRI mouse at 60 mg/kg, sc; type: ADME, organism-based; parameters: time < 24 hr, dose 60 mg/kg, route subcutaneous; conditions: plasma
# Outline: (§4)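 Single subcutaneous DCX doses given to NMRI mice. Blood was collected into EDTA tubes, and plasma drug was assayed by microbiological bioassay with S. lutea ATCC 9391 (detection limit 1.5 mg/liter, linear to 100 mg/liter). Values came from noncompartmental analysis. Terminal half-life was fitted monoexponentially to the last four time points. AUC24 combined the trapezoidal rule over mean points with exact integration of the fitted curve extrapolated to 24 h.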
# [11] = AUC (24 hrs) in NMRI mouse at 1200 mg/kg, sc; type: ADME, organism-based; parameters: time < 24 hr, dose 1200 mg/kg, route subcutaneous; conditions: plasma
# [12] = AUC (24 hrs) in NMRI mouse at 300 mg/kg, sc; type: ADME, organism-based; parameters: time < 24 hr, dose 300 mg/kg, route subcutaneous; conditions: plasma; outline: as §4
# [13] = Cmax in NMRI mouse at 300 mg/kg, sc; type: ADME, organism-based; parameters: dose 300 mg/kg, route subcutaneous; conditions: in vivo
# Outline: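 Single subcutaneous dicloxacillin doses were given to NMRI mice. EDTA plasma was assayed by microbiological bioassay with S. lutea ATCC 9391 (detection limit 1.5 mg/liter, linear to 100 mg/liter, CV ~5%). Cmax was obtained by noncompartmental analysis.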
# [14] = Half-life in NMRI mouse at 30 mg/kg, sc; type: ADME, organism-based; parameters: dose 30 mg/kg, route subcutaneous; conditions: in vivo; outline: as §4
# [15] = Half-life in NMRI mouse at 120 mg/kg, sc; type: ADME, organism-based; parameters: dose 120 mg/kg, route subcutaneous; conditions: in vivo; outline: as §4
# [16] = Ratio of fAUC (24 hrs) in NMRI mouse at 30 mg/kg administered every 2 hrs to MIC for Staphylococcus aureus E19977; type: functional
# Outline: (§5)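 Modeled free AUC over 24 h divided by the MIC, not measured directly. Single subcutaneous DCX doses were given to NMRI mice, and plasma was assayed by S. lutea bioassay. Noncompartmental analysis used trapezoidal mean points plus a fitted monoexponential extrapolated to 24 h. Free fraction came from a square-root fit to plasma ultrafiltration binding (10–400 mg/liter spike, 1 h, 37°C). The MIC was measured by broth microdilution at pH 7.4.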
# [17] = Ratio of fAUC (24 hrs) in NMRI mouse at 200 mg/kg administered every 6 hrs to MIC for Staphylococcus aureus E19977; type: functional; outline: as §5
# [18] = Ratio of fAUC (24 hrs) in NMRI mouse at 400 mg/kg administered every 12 hrs to MIC for Staphylococcus aureus E19977; type: functional; outline: as §5
# [19] = Ratio of fCmax in NMRI mouse at 80 mg/kg administered every 8 hrs to MIC for Staphylococcus aureus E19977; type: functional
# Outline: (§6)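 Free Cmax/MIC was modelled, not measured. Single-dose subcutaneous plasma curves from NMRI mice were projected to the multiple-dose regimens. Free fraction came from a square-root fit of unbound fraction versus total concentration. Binding was measured by ultrafiltration of mouse plasma spiked with 10–400 mg/liter and held 1 h at 37°C. MIC was for strain E19977.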
# [20] = Ratio of fCmax in NMRI mouse at 400 mg/kg administered every 12 hrs to MIC for Staphylococcus aureus E19977; type: functional; outline: as §6
# [21] = Ratio of fCmax in NMRI mouse at 300 mg/kg administered every 12 hrs to MIC for Staphylococcus aureus E19977; type: functional; outline: as §6
# Mus musculus [22] = species on record: Mus musculus; assay: Protein binding in NMRI mouse at 10 mg/l by ultrafiltration; type: ADME, organism-based; conditions: in vivo
# Outline: (§7)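 Plasma binding was measured by ultrafiltration. EDTA blood from healthy mice, or from NMRI mice infected intraperitoneally for 6 h with E19977, was spiked with DCX at 10–400 mg/liter, with PBS controls. Samples were held 1 h at 37°C, then centrifuged through 30-kDa filters at 3,000 × g for 8 min at 37°C. Total and filtrate drug were measured by S. lutea bioassay.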
# Mus musculus [23] = species on record: Mus musculus; assay: Protein binding in NMRI mouse infected with Staphylococcus aureus E19977 at 30 mg/l by ultrafiltration; type: ADME, organism-based; conditions: in vivo; outline: as §7
# Mus musculus [24] = species on record: Mus musculus; assay: Protein binding in NMRI mouse infected with Staphylococcus aureus E19977 at 10 mg/l by ultrafiltration; type: ADME, organism-based; conditions: in vivo; outline: as §7
# [25] = fT>MIC in Staphylococcus aureus E19977 infected NMRI mouse at 120 mg/kg administered every 3 hrs; type: functional; outline: as §1
# [26] = fT>MIC in Staphylococcus aureus E19977 infected NMRI mouse at 200 mg/kg administered every 4 hrs; type: functional; outline: as §1
# Staphylococcus aureus [27] = assay: Bacteriostatic activity against Staphylococcus aureus E19977 infected in human THP-1 cells at 10 times MIC after 5 hrs; type: functional, organism-based; outline: as §2
structure (smiles),measurement,setting,value
Cc1onc(-c2c(Cl)cccc2Cl)c1C(=O)N[C@@H]1C(=O)N2[C@@H]1SC(C)(C)[C@@H]2C(=O)O [DICLOXACILLIN],fT>MIC,[1],37.78%
same,EC50,Staphylococcus aureus [2],0.31 µg/mL
same,Activity,Staphylococcus aureus [3],Active
same,FC,Staphylococcus aureus [4],3
same,FC,Staphylococcus aureus [5],<1
same,FC,Staphylococcus aureus [6],<1
same,FC,Staphylococcus aureus [7],<1
same,FC,Staphylococcus aureus [8],<1
same,Emax,Staphylococcus aureus [9],-3.81 deltalog10CFU/ml
same,AUC at 24 h,[10],70400 ng·h/mL
same,AUC at 24 h,[11],190 µg·h/mL
same,AUC at 24 h,[12],726 µg·h/mL
same,Cmax,[13],529 µg/mL
same,half-life,[14],19 min
same,half-life,[15],22 min
same,fAUC/MIC,[16],39.32 h
same,fAUC/MIC,[17],411.61 h
same,fAUC/MIC,[18],644.84 h
same,Ratio,[19],30.64
same,Ratio,[20],291.53
same,Ratio,[21],196.76
same,Activity,Mus musculus [22],93.9%
same,Activity,Mus musculus [23],91.9%
same,Activity,Mus musculus [24],93.6%
same,fT>MIC,[25],75.56%
same,fT>MIC,[26],86.25%
same,Activity,Staphylococcus aureus [27],Active
